Measured values as given in article PMC3035813 (The Journal of neuroscience : the official journal of the …, 2009).
No end group written: not given here.

Key:
GnRH neurons = assay: GnRH neuron firing, targeted extracellular recordings in brain slices; assay type: cell-based, mouse; conditions: 1 nM, 5 min, n=7
adult male rats = assay: LH and testosterone in intact adult male rats after icv injection; assay type: in vivo, rat; conditions: 100 pmol kisspeptin-10 icv alone
In short: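 Intact adult male rats (280–310 g; 14 h light, 22°C) with lateral-ventricle cannulae (4 mm deep; 1 mm posterior, 1.2 mm lateral to bregma), tested 24–48 h after implantation. 5 μl icv injections at 60 min intervals; 100 pmol kisspeptin-10 given with the last. Controls received saline vehicle. Jugular blood was taken 60 min later (180 min). Serum testosterone was measured by commercial kit (sensitivity 0.1 ng/tube; intraassay CV 4.5%).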

## kisspeptin-10 (YNWNSFGLRF; ends and bridges not checked; UniProt Q15726 112-121, looked up)
GnRH neurons
  effect on GnRH neuron firing activity: markedly increased GnRH neuron firing activity
Adult male rats
  testosterone levels at 60-min: 2.17 ± 0.2
